T cell modulator: T cell immune modulators affecting CD8 T cell-vesicle binding. 330,000 tested, 0.068% active. AID 2052. 2C CD8+ T cell-vesicle binding, flow cytometry; stronger effect = lower value. response (vesicle binding), % at 7 µM;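 active = response, share of CD8 T cells binding vesicles, and their 90th percentile fluorescence all below set limits, cut at about 80% in these data, passing the limit was not always enough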;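 note: values below 100% mean blocked vesicle binding to the CD8+ T cells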
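Assay system: 2C TCR transgenic mouse naive CD8+ T cells, MACS-purified | Read-out: CD8+ gate FL2 mean fluorescence as % of same-row positive control | Signal: High-throughput flow cytometry with anti-B7-1 and anti-CD8 staining | Timing: Binding step 1.5 h, 37 °C, antibody labelling 20 min, ice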
Myeloid diff MLP: promotes myeloid progenitor differentiation; ER-HoxA9 myeloid progenitors, lysozyme-GFP differentiation, flow cytometry; calls only at 10 µM; 360,000 tested, 1% active;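 active = normalized GFP-positive differentiation at or above the plate's own cutoff, the solvent-only control mean plus 3 SD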;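 note: cells exposed to compound for four days before flow analysis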
NR2E3 ag-1: activates human NR2E3 receptor; Q9Y5X4; 360,000 tested, 0.35% active; inhibition of corepressor binding, % at 3.98 µM; CHO-S Gal4-NCOR/VP16-NR2E3 two-hybrid, luciferase;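 active = inhibition above the mean of all tested compounds plus 3 SD, cut at about 70% in these data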;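 note: 0% = DMSO with NR2E3 transfected cells and 100% = cells lacking NR2E3 construct; higher means lower luciferase signal from less NR2E3 corepressor binding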
Target sequence (Q9Y5X4 whole entry, looked up, the tested form may be a part): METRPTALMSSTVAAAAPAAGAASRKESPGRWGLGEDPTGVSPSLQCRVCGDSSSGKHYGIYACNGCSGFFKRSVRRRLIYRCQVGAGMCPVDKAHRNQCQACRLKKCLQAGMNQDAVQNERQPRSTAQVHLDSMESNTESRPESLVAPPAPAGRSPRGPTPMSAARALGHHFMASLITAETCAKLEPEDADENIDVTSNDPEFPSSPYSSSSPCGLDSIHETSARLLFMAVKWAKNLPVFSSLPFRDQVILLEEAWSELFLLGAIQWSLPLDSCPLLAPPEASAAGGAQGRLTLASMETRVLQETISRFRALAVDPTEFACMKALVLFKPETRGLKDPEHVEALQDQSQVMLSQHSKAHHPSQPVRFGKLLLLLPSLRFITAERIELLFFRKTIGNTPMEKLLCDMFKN
NR2E3 ag-2: activates human photoreceptor nuclear receptor NR2E3; AID 2300; GST-NR2E3/biotin-RetCOR TR-FRET, 1536-well; inhibition of corepressor binding, % at 4.78 µM; 320,000 tested, 0.12% active; Q9Y5X4;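 active = percent inhibition above the cutoff of mean plus 3 SD of all tested compounds, set per screening campaign, cut at about 20% in these data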;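 note: 0% = DMSO wells and 100% = biotin wells as full block of FRET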
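System: GST-tagged NR2E3 plus biotinylated RetCOR corepressor; Amount: 1.35 nM GST-tagged NR2E3 final; Dosing: single nominal compound dose of 4.8 µM; Schedule: 5 h incubation at 4 °C; Technique: TR-FRET with europium anti-GST and streptavidin-D2, 340 nm excitation; Controls: biotin wells as high control, 0.6% DMSO wells as low control.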
GAA850 FXN act: frataxin GAA850 promoter activation. HEK293 lucGAA850 FXN promoter luciferase reporter, 24 h; percent of 10 µM SAHA response. activation, % at 6 µM. 360,000 tested, 0.56% active. AID 540364;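 active = activation above the average of all compounds screened plus 3 SD, cutoff fixed separately per campaign, cut at about 7.5% in these data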;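 note: 0% = DMSO wells and 100% = 10 µM SAHA wells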
GAA30 FXN cntr: counter-screen for GAA850 frataxin promoter activators: GAA30 promoter activation; shares compounds with GAA850 FXN act; HEK293 lucGAA30 FXN promoter luciferase, 24 h; DMSO = 0%, 5 µM ipriflavone = 100%; activation, % at 6 µM; 1,900 tested, 66% active;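 active = mean activation above the mean of solvent-only control wells plus 3 SD, cut at about 22% in these data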;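 note: counterscreen of GAA850 promoter hits where activity marks nonselective or luminescence artifacts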
GAA850 confirm: GAA850 FXN promoter activation confirmation. shares compounds with GAA850 FXN act. HEK293 lucGAA850 FXN promoter luciferase reporter, 24 h; 100% = activation by SAHA. activation, % at 6 µM. 1,900 tested, 86% active;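 active = mean activation above a set limit taken from the primary screen, cut at about 8% in these data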;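 note: 0% = DMSO wells and 100% = 10 µM SAHA wells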
Numbers without * were called inactive. Sampled rows, rich in hits. Any-hit rate of the full collection: about 2%.

For C=CCOc1ccc2nc(NC(=O)OC)[nH]c2c1 the results were T cell modulator 366, Myeloid diff MLP inconclusive, NR2E3 ag-1 -34, NR2E3 ag-2 -2, GAA850 FXN act 7.7*, GAA30 FXN cntr -12 and GAA850 confirm 41*.
CC(C)c1ccc(NC(=O)C2CSC3(C)CCC(=O)N23)cc1 (configuration not stated) was read as T cell modulator 205, Myeloid diff MLP inactive, NR2E3 ag-1 -19, NR2E3 ag-2 -1 and GAA850 FXN act 3.
For N#C/C(=C/c1ccc(N2CCOCC2)o1)c1ccc(Cl)cc1 the results were T cell modulator 80, Myeloid diff MLP inactive, NR2E3 ag-1 -10, NR2E3 ag-2 1, GAA850 FXN act 20*, GAA30 FXN cntr 119* and GAA850 confirm 47*.
For Nc1ccc(C(=O)N/N=C/c2sc(N3CCOCC3)nc2-c2ccccc2)cc1 the results were T cell modulator 210, Myeloid diff MLP inactive, NR2E3 ag-1 -20, NR2E3 ag-2 -4 and GAA850 FXN act 2.
Screening CCCCN(C(C)=O)c1c(CC)nc2ccc(C(=O)NCCCN(C)C)cn12 returned Myeloid diff MLP inactive, NR2E3 ag-1 -6 and GAA850 FXN act -1.
For O=[N+]([O-])c1cc(S(=O)(=O)C(F)(F)F)ccc1Sc1nc2ccccc2s1 the results were T cell modulator 390, Myeloid diff MLP inconclusive, NR2E3 ag-1 -11, NR2E3 ag-2 2, GAA850 FXN act 13*, GAA30 FXN cntr -7 and GAA850 confirm 38*.
Screening CCN(CC)c1ccc(/C=C(\C#N)C(N)=O)cc1 returned Myeloid diff MLP inactive, NR2E3 ag-1 10 and GAA850 FXN act 6.
`O=C(Nc1ccccc1-c1nc2ccccc2[nH]1)c1ccc(S(=O)(=O)N2CCCCC2)cc1` gave Myeloid diff MLP inactive, NR2E3 ag-1 -8 and GAA850 FXN act 1.
Screening NC(=O)CC(NC(=O)c1ccccc1)c1ccc(NCc2ccccc2)c([N+](=O)[O-])c1 (configuration not stated) returned T cell modulator 210, Myeloid diff MLP inactive, NR2E3 ag-1 10, NR2E3 ag-2 4 and GAA850 FXN act 2.
CC(Oc1ccc2c(-c3ccccc3)cc(=O)oc2c1)C(=O)NCCCn1ccnc1 (configuration not stated) was read as T cell modulator 333, Myeloid diff MLP inactive, NR2E3 ag-1 7, NR2E3 ag-2 -2, GAA850 FXN act 8.7*, GAA30 FXN cntr 7 and GAA850 confirm 5.
O=C(Oc1c(CN2CCOCC2)cc(Cl)c2cccnc12)c1ccccc1Cl was read as T cell modulator 103, Myeloid diff MLP inconclusive, NR2E3 ag-1 36, NR2E3 ag-2 2, GAA850 FXN act 13*, GAA30 FXN cntr 3 and GAA850 confirm 19*.
`O=C(NCCCN1CCOCC1)c1cc(-c2cccs2)on1` gave T cell modulator 415, Myeloid diff MLP inactive, NR2E3 ag-1 -34, NR2E3 ag-2 4, GAA850 FXN act 20*, GAA30 FXN cntr 113* and GAA850 confirm 80*.
Screening CN(Cc1nnc(-c2ccc(F)cc2)o1)c1ccccc1 returned T cell modulator 162, Myeloid diff MLP inactive, NR2E3 ag-1 -12, NR2E3 ag-2 1 and GAA850 FXN act 5.
For O=C(NCC1CCCO1)c1cc(-c2ccccc2)on1 (configuration not stated) the results were T cell modulator 135, Myeloid diff MLP inactive, NR2E3 ag-1 -90, NR2E3 ag-2 -4, GAA850 FXN act 24*, GAA30 FXN cntr 157* and GAA850 confirm 91*.
CCC(=O)c1ccc(OCc2ccccc2)c(OC)c1 was read as T cell modulator 205, Myeloid diff MLP inactive, NR2E3 ag-1 -89, NR2E3 ag-2 -1, GAA850 FXN act 7.8*, GAA30 FXN cntr 101* and GAA850 confirm 38*.
CCN1C[C@@H]2[C@@H]3C(=O)N(C)C(=O)[C@@H]3[C@](CC)(C1=O)N2C(=O)c1ccc(C)cc1 was read as Myeloid diff MLP inactive, NR2E3 ag-1 -27 and GAA850 FXN act 1.
Screening CC(C)[C@H](NC(=O)[C@@H]1Cc2ccccc2CN1C(=O)OC(C)(C)C)C(=O)NCc1ccco1 returned T cell modulator 183, Myeloid diff MLP inactive, NR2E3 ag-1 -6, NR2E3 ag-2 0 and GAA850 FXN act -1.
Screening Nc1nn2cc(-c3ccc(Br)cc3)nc2c2ccccc12 returned T cell modulator 284, Myeloid diff MLP inactive, NR2E3 ag-1 -87, NR2E3 ag-2 0, GAA850 FXN act 12*, GAA30 FXN cntr 120* and GAA850 confirm 50*.
`COc1ccc(S(=O)(=O)n2ccc(C(C)Oc3ccc(-c4ccccc4)c(F)c3)n2)cc1` (configuration not stated) gave T cell modulator 248, Myeloid diff MLP inactive, NR2E3 ag-1 -5, NR2E3 ag-2 -1 and GAA850 FXN act -3.
COc1ccc(S(=O)(=O)NC(=O)C2(C)CCN2C(=O)c2cccc(F)c2)cc1 (configuration not stated) was read as Myeloid diff MLP inactive, NR2E3 ag-1 -10 and GAA850 FXN act -1.
`CCc1ccccc1NC(=S)N(Cc1ccc(OC)cc1)CC1CCC(C(=O)O)CC1` (configuration not stated) gave T cell modulator 404, Myeloid diff MLP inactive, NR2E3 ag-1 19, NR2E3 ag-2 3 and GAA850 FXN act 1.
For CCOc1ccc2nc(C)cc(Nc3cccc([N+](=O)[O-])c3)c2c1 the results were T cell modulator 218, Myeloid diff MLP inactive, NR2E3 ag-1 -26, NR2E3 ag-2 4, GAA850 FXN act 7.7*, GAA30 FXN cntr 26* and GAA850 confirm 20*.
Screening O=C(N/N=C/c1ccccn1)c1ccc([N+](=O)[O-])cc1 returned T cell modulator 605, NR2E3 ag-1 -9, NR2E3 ag-2 1 and GAA850 FXN act -1.
`O=C(O)c1ccc(-c2nc(-c3ccc(Cl)cc3Cl)cs2)cc1` gave T cell modulator 529, Myeloid diff MLP inactive, NR2E3 ag-1 -81, NR2E3 ag-2 1, GAA850 FXN act 8.2*, GAA30 FXN cntr 113* and GAA850 confirm 44*.
Screening COc1cc(OC)c(OC)cc1CCC(C)NCCC(c1ccccc1)c1ccccc1 (configuration not stated) returned T cell modulator 214, Myeloid diff MLP inactive, NR2E3 ag-1 19, NR2E3 ag-2 -1, GAA850 FXN act 13*, GAA30 FXN cntr -20 and GAA850 confirm 9.4*.
Screening CCC(=O)Nc1ccc(C(=O)Cn2ncc(Cl)c(Cl)c2=O)cc1 returned T cell modulator 47, Myeloid diff MLP inconclusive, NR2E3 ag-1 -2, NR2E3 ag-2 3, GAA850 FXN act 8.7*, GAA30 FXN cntr 22* and GAA850 confirm 11*.
`COc1ccc(NC(=S)N2CCN(C(c3ccccc3)c3ccccc3)CC2)c(OC)c1` gave T cell modulator 158, Myeloid diff MLP inactive, NR2E3 ag-1 9, NR2E3 ag-2 2 and GAA850 FXN act -1.
